Key:
[1] = compound: COC1=C(OC)C(O)(CCn2cnc3c(N)ncnc32)OC1=O; assay: (§1) Rate of deamination in the presence of calf mucosal adenosine deaminase (ADA)
Method in brief: (§2)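 Deamination rates followed with calf mucosal ADA (EC 3.5.4.4) in buffer solutions; Km and Vmax relative to adenosine as substrate; inhibition (Ki) assessed with adenosine as substrate.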

[2] = compound: COC1=C(OC)/C(=C/Cn2cnc3c(N)ncnc32)OC1=O; assay: as §1; method in brief: as §2

B1: Adenosine deaminase (Bos taurus), P56658 (protein)
chain: MAQTPAFNKPKVELHVHLDGAIKPETILYYGRKRGIALPADTPEELQNIIGMDKPLSLPEFLAKFDYYMPAIAGCREAVKRIAYEFVEMKAKDGVVYVEVRYSPHLLANSKVEPIPWNQAEGDLTPDEVVSLVNQGLQEGERDFGVKVRSILCCMRHQPSWSSEVVELCKKYREQTVVAIDLAGDETIEGSSLFPGHVKAYAEAVKSGVHRTVHAGEVGSANVVKEAVDTLKTERLGHGYHTLEDATLYNRLRQENMHFEVCPWSSYLTGAWKPDTEHPVVRFKNDQVNYSLNTDDPLIFKSTLDTDYQMTKNEMGFTEEEFKRLNINAAKSSFLPEDEKKELLDLLYKAYGMPSPASAEQCL
[1]
  Km: > 800 µM
[2]
  Km: 266 µM
